These results are taken from ChEMBL document CHEMBL1129264, “Mercaptoacyl dipeptides as orally active dual inhibitors of angiotensin-converting enzyme and neutral endopeptidase” (1996).

In assay [1] the target is T1, Angiotensin-converting enzyme (Rattus norvegicus) (UniProt P47820).
T1 sequence (whole entry): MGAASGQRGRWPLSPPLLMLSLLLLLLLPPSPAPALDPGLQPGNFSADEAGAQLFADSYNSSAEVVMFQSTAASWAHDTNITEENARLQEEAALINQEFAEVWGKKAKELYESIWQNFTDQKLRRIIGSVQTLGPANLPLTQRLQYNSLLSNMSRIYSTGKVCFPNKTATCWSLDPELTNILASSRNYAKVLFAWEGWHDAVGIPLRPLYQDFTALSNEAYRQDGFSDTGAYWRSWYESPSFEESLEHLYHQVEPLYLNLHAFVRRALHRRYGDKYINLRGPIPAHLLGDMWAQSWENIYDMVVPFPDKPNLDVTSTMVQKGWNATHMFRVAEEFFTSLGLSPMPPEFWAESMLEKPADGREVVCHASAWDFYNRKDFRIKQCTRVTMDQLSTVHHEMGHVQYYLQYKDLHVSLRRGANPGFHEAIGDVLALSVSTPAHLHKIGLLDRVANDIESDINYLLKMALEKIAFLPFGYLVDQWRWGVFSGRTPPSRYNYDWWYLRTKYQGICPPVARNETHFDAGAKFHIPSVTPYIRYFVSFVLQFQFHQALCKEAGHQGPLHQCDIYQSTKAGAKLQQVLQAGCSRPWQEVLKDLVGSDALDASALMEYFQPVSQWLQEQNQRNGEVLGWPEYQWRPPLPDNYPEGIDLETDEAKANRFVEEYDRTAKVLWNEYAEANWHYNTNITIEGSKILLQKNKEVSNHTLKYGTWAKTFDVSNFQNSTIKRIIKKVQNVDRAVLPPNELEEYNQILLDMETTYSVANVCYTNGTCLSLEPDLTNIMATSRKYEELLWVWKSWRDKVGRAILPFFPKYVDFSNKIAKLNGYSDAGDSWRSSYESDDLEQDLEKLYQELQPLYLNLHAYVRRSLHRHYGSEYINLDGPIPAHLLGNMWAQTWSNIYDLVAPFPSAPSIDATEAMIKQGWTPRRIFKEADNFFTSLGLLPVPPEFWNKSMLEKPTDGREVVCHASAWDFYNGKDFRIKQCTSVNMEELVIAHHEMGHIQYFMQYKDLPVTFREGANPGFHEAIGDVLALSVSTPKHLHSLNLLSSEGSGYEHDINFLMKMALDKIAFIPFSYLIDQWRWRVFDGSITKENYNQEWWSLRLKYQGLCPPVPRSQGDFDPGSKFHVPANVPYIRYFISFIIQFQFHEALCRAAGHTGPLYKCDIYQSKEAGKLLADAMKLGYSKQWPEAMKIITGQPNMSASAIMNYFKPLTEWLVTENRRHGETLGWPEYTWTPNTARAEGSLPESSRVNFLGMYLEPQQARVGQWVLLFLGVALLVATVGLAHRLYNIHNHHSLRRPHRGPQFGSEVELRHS
In words: Compound was tested for plasma inhibition of Angiotensin I converting enzyme activity in the conscious rat. Expressed as Inhibition of AI pressor response at 1 hr at a dose of 13.1 mg/kg po. It is filed as organism-based. Also noted: dose 13.1 mg/kg. In a few lines:
(§1)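 Male conscious normotensive Sprague-Dawley rats (275-390 g), given femoral arterial and venous catheters under methohexital sodium (75 mg/kg ip) anesthesia. Next day, pressor responses to three angiotensin-I challenges (300 ng/kg iv) recorded by direct arterial pressure. Compound then dosed orally, and AI challenge repeated at set times. Each post-dose response compared with the mean of the three baseline responses, giving % inhibition.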

In assay [2] the target is T1, Angiotensin-converting enzyme (Rattus norvegicus). The assay is described as follows: Compound was tested for plasma inhibition of Angiotensin I converting enzyme activity in the conscious rat. Expressed as Inhibition of AI pressor response at 2 hr at a dose of 13.1 mg/kg po. The format is organism-based. Also noted: dose 13.1 mg/kg. In a few lines: as §1
Assay [3] shares this target. The assay is described as follows: Compound was tested for plasma inhibition of Angiotensin I converting enzyme activity in the conscious rat. Expressed as Inhibition of AI pressor response at 6 hr at a dose of 13.1 mg/kg po. It is filed as organism-based. Also noted: dose 13.1 mg/kg. In a few lines: (§2)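 Male conscious normotensive Sprague-Dawley rats (275-390 g), prepared under methohexital sodium (75 mg/kg ip) with femoral arterial and venous catheters. The next day, pressor responses to three angiotensin-I challenges (300 ng/kg iv) were recorded. Compound was then given orally and angiotensin-I challenges were repeated at set times. Percent inhibition is relative to the mean of the three baseline responses.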

Assay [4] shares this target. In words: Compound was tested for plasma inhibition of Angiotensin I converting enzyme activity in the conscious rat. Expressed as Inhibition of AI pressor response at 4 hr at a dose of 13.1 mg/kg po. Also noted: dose 13.1 mg/kg. It is filed as organism-based. Summed up:
as §2

Assay [5] concerns Rattus norvegicus. The assay is described as follows: Plasma ANF Concentration in the Conscious Rat at a dose of 13.1(po)mg/kg at 0.5 h. It is filed as functional. In a few lines: (§3)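 Male Sprague-Dawley rats (275-390 g) received femoral artery and vein catheters under ketamine (150 mg/kg)/acepromazine and recovered for 24 h, tethered, before study conscious. ratANF(99-126) was infused at 450 ng/kg/min iv for 5 h. Baseline blood was drawn at 60 min into the infusion, then compound was given po.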

Assay [6] deals with Rattus norvegicus. The assay is described as follows: Plasma ANF Concentration in the Conscious Rat at a dose of 13.1(po)mg/kg at 1 h. The format is functional. Summed up: as §3
In assay [7] the test system is Rattus norvegicus. In words: Plasma ANF Concentration in the Conscious Rat at a dose of 13.1(po)mg/kg at 2 h. It is filed as functional. Summed up:
as §3

Assay [8] concerns Rattus norvegicus. The assay is described as follows: Plasma ANF Concentration in the Conscious Rat at a dose of 13.1(po)mg/kg at 4 h. It is filed as functional. In a few lines: as §3
The target of assay [9] is T1, Angiotensin-converting enzyme (Rattus norvegicus). The assay is described as follows: Compound was tested for plasma inhibition of Angiotensin I converting enzyme activity in the conscious rat. Expressed as Inhibition of AI pressor response at 6 hr at a dose of 13.5 mg/kg po. The format is organism-based. Also noted: dose 13.5 mg/kg. Summed up:
as §2

Assay [10] shares this target. In words: Compound was tested for plasma inhibition of Angiotensin I converting enzyme activity in the conscious rat. Expressed as Inhibition of AI pressor response at 1 hr at a dose of 13.5 mg/kg po. The format is organism-based. Also noted: dose 13.5 mg/kg. Summed up: as §1
Assay [11] has the same target. The assay is described as follows: Compound was tested for plasma inhibition of Angiotensin I converting enzyme activity in the conscious rat. Expressed as Inhibition of AI pressor response at 4 hr at a dose of 13.5 mg/kg po. Also noted: dose 13.5 mg/kg. It is filed as organism-based. Summed up:
as §2

The target is the same in assay [12]. The assay is described as follows: Compound was tested for plasma inhibition of Angiotensin I converting enzyme activity in the conscious rat. Expressed as Inhibition of AI pressor response at 2 hr at a dose of 13.5 mg/kg po. The format is organism-based. Also noted: dose 13.5 mg/kg. Summed up:
as §1

Assay [13] deals with Rattus norvegicus. In words: Plasma ANF Concentration in the Conscious Rat at a dose of 13.5(po)mg/kg at 0.5 h. The format is functional. In a few lines:
(§4)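 Male Sprague-Dawley rats (275-390 g), catheterized in femoral artery and vein under ketamine (150 mg/kg)/acepromazine, tethered and recovered 24 h, studied conscious. Continuous iv rat ANF(99-126) infusion at 450 ng/kg/min for 5 h; baseline blood at 60 min, then oral dosing, sampling at 30-240 min.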

Assay [14] relates to Rattus norvegicus. In words: Plasma ANF Concentration in the Conscious Rat at a dose of 13.5(po)mg/kg at 1 h. It is filed as functional. In a few lines:
as §4

For assay [15], the system named is Rattus norvegicus. In words: Plasma ANF Concentration in the Conscious Rat at a dose of 13.5(po)mg/kg at 2 h. It is filed as functional. In a few lines: as §4
Assay [16] concerns Rattus norvegicus. In words: Plasma ANF Concentration in the Conscious Rat at a dose of 13.5(po)mg/kg at 4 h. The format is functional. In a few lines: as §4

SMILES strings stand for the structures.

Regarding `COc1ccc(C[C@H](NC(=O)C2(NC(=O)[C@H](SC(C)=O)C(C)C)CCCC2)C(=O)OCc2ccccc2)cc1`, the inhibition came out at 85% in assay [1], 84% in [2], 64% in assay [3] and 81% in assay [4]. Also, the Control amounted to 107% in the assay on Rattus norvegicus [5], 111% in the assay with Rattus norvegicus [6], 143% in the assay on Rattus norvegicus [7] and 181% in the assay on Rattus norvegicus [8].

Consider `CCOC(=O)[C@H](Cc1ccc(OC(=O)COC)cc1)NC(=O)C1(NC(=O)[C@H](SC(C)=O)C(C)C)CCCC1`, for which the inhibition stood at 61% in assay [9], 79% in [10], 70% in assay [11] and 79% in assay [12]. In addition, the Control with Rattus norvegicus [13] worked out at 203%; in the assay with Rattus norvegicus [14], 263%; in the assay on Rattus norvegicus [15], 252%; in the assay on Rattus norvegicus [16], 223%.
